Experiments:
[1] = system: bone-marrow-derived dendritic cells (BMDCs); assay: Cytokine production in R848-stimulated BMDCs; type: cell-based, mouse; conditions: for IL-10 production: BMDCs, R848 stimulation; for IL-10 upregulation in Ccnc Δ/Δ BMDCs: BMDCs lacking cyclin C; for IL-10 upregulation in Ccnc Δ/Δ BMDCs / IL-10 upregulation in Ccnc f/f BMDCs: R848; for IL-10 upregulation in Ccnc f/f BMDCs: control BMDCs
Procedure, shortened: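 BMDCs from C57BL/6 bone marrow, pretreated 24 h with test compound or DMSO (0.5%), then given R848 (2 μg/mL) or zymosan A (4 μg/mL) for 18 h; some sets co-treated with T-5224 (100 μM). Cyclin C-deleted cells came from Ccnc f/f × Mx1-Cre mice given poly(I:C) 2.5 μg g−1 i.p. every other day for 3 d, with bone marrow taken 10 d later and deletion confirmed by PCR. Clarified medium assayed by cytometric bead array. n = 3–4 biological replicates; EC50 by 4-parameter regression.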

[2] = system: human, monocyte-derived DCs; assay: IL-10 production in R848-stimulated human DCs; type: cell-based; conditions: human DCs from two independent donors, R848 stimulation
Procedure, shortened: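 CD14+ monocytes enriched from healthy-donor buffy coats and cultured to DCs. On day 7, cells scraped and plated at 30,000/well, treated with a concentration series of test compound or DMSO (0.5%), then stimulated 18 h with R848 (2 μg/mL). Medium stored at −80 °C before IL-10 detection. n = 3 biological replicates per donor; two independent experiments.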

NF-κB = assay: TF-seq pathway reporter assay in BMDMs, NF-κB; type: cell-based, mouse; conditions: all stimuli tested
Procedure, shortened: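 Bone-marrow macrophages grown in DMEM with 30% FBS and 10% L929-conditioned medium, transduced on day 4 with a pooled lentiviral sequencing-based reporter library, then frozen and thawed. Cells plated at 100,000/well and pretreated 24 h at 37 °C with test compound (0.1 or 5 μM) or DMSO (0.5%). Stimulated up to 3 h with a ten-ligand panel or Sendai virus (MOI 10). Reporter transcripts counted as unique tagged molecules by sequencing.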

Il10 mRNA = Il10 mRNA levels after R848 stimulation; type: cell-based, mouse; conditions: pretreatment, then R848 / microbial stimulation
PI3KC2A = PI3KC2A (Homo sapiens, UniProt O00443); assay: Kinase profiling, PI3KC2A; type: binding; conditions: both kinase profiling formats
Chain of PI3KC2A (O00443 whole entry): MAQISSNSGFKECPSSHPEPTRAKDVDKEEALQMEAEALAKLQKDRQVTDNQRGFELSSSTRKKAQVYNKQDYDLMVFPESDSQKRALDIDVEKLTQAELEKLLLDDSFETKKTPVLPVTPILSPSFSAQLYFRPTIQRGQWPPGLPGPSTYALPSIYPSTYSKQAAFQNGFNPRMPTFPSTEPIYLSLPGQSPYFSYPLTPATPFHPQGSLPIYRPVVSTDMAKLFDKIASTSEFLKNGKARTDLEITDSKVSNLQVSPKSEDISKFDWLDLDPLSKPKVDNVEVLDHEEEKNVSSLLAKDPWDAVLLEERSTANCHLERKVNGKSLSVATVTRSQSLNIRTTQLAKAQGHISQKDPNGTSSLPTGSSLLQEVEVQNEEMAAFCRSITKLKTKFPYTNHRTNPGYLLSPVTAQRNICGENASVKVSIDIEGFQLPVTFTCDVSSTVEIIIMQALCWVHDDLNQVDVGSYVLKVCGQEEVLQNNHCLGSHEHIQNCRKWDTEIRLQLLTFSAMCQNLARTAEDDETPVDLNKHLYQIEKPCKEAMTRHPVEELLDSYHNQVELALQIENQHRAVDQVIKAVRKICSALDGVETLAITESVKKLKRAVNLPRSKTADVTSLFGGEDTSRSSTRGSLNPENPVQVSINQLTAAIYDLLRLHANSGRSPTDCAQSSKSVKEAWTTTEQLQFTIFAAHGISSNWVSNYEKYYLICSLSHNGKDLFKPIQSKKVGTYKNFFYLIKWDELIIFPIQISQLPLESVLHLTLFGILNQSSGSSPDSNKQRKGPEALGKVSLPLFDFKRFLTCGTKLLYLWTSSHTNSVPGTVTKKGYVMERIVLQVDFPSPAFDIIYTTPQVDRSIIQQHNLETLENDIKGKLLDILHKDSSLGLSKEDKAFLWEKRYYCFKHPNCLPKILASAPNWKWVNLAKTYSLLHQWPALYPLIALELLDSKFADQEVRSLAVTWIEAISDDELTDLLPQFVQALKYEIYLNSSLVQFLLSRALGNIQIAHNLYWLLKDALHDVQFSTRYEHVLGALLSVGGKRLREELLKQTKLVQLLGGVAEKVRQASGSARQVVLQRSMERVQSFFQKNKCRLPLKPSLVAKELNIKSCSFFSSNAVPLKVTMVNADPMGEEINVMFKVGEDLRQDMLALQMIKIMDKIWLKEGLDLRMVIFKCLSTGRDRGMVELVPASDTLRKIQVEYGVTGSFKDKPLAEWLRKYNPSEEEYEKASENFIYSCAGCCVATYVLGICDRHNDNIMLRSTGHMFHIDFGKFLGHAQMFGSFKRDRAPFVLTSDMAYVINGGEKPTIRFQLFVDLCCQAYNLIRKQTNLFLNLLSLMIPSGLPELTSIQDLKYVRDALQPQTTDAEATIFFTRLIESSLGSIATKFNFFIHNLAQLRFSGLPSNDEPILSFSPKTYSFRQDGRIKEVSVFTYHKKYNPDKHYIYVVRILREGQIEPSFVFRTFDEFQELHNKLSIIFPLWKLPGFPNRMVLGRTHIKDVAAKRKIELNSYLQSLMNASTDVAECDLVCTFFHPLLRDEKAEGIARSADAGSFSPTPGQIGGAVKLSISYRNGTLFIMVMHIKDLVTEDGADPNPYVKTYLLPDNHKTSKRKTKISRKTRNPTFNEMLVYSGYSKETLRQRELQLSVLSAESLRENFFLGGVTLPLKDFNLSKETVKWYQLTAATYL
Procedure, shortened: (§1)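 Test compound screened at 1 μM against 414 kinases (LanthaScreen Eu binding, Adapta or Z-LYTE), scored as percent probe displacement or residual activity versus DMSO (0.5%). Also screened at 10 μM against 395 kinases by KINOMEscan active-site competitive binding, scored as percent displacement of a catalytic-site probe versus DMSO (0.5%).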

STAT1–STAT2 = assay: TF-seq pathway reporter assay in BMDMs, STAT1–STAT2; type: cell-based, mouse; conditions: ~2 h after stimulation
[3] = target: T1, recombinant cyclin C–CDK8 (Homo sapiens, UniProt P49336); assay: CDK8 radiometric filter-binding kinase activity assay; type: biochemical; conditions: read-out: inhibition of kinase activity of cyclin C–CDK8, IC50
T1 sequence (P49336 whole entry): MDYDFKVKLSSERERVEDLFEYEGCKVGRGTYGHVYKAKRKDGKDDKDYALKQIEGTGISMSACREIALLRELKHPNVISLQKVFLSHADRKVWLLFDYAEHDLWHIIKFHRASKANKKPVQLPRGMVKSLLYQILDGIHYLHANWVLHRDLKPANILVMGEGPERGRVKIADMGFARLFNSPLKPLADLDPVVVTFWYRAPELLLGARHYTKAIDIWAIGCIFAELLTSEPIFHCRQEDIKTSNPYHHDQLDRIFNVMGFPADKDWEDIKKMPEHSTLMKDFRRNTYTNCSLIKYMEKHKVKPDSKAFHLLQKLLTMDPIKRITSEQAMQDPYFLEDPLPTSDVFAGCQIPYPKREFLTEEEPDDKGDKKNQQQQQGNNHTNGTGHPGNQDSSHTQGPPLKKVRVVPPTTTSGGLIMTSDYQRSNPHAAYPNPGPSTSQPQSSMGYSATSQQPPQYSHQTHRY
T1 sequence (P24863 whole entry partner): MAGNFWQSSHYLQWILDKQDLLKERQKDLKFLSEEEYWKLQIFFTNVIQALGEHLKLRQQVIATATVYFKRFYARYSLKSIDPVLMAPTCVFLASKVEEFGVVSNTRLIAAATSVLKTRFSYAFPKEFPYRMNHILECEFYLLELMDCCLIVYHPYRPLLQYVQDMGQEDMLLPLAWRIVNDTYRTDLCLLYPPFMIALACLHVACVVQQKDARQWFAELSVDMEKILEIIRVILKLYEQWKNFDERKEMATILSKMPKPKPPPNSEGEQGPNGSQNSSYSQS
Procedure, shortened: (§2)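 Purified recombinant cyclin C–CDK8 or cyclin C–CDK19 incubated with a dilution series of test compound. Activity measured by radiometric filter binding as [γ-32P] transfer from ATP to recombinant RBER-IRStide substrate, relative to DMSO (1%) control. IC50 estimated by 4-parameter nonlinear regression.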

[4] = target: recombinant cyclin C–CDK19 (Homo sapiens, UniProt Q9BWU1); assay: CDK19 radiometric filter-binding kinase activity assay; type: biochemical; conditions: read-out: inhibition of kinase activity of cyclin C–CDK19, IC50
Chain of recombinant cyclin C–CDK19 (Q9BWU1 whole entry): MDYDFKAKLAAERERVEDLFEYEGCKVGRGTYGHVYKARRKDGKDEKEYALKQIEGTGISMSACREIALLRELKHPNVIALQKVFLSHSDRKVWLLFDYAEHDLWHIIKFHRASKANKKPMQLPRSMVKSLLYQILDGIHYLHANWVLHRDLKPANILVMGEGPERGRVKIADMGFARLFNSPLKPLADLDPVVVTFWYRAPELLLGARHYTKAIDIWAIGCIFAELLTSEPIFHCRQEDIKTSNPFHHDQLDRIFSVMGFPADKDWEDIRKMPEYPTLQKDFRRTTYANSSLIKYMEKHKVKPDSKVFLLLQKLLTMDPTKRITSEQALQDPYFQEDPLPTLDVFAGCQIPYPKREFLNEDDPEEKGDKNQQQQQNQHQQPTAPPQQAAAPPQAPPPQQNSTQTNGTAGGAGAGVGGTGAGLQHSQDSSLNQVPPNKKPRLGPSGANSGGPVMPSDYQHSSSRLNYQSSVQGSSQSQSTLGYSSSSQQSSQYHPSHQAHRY
Chain of recombinant cyclin C–CDK19 (P24863 whole entry partner): as the sequence (P24863 whole entry partner) above
Procedure, shortened: as §2

STAT1 = STAT1 phosphorylation in IFNγ-stimulated BMDCs; type: cell-based, mouse; conditions: BMDCs pre-incubated with compound
Procedure, shortened: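 BMDCs pre-incubated with test compound, then stimulated with recombinant murine IFNγ. Cells lysed in Tris pH 7.4 buffer with phosphatase and protease inhibitors, 1% Triton X-100 and 0.2% SDS; lysate clarified at 14,000 × g. 10–20 μg protein run on SDS–PAGE and blotted to PVDF. Probed for total STAT1 and p-STAT1 Tyr701 (1/1,000), β-actin; chemiluminescent detection.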

PI3KCG = PI3KCG (Homo sapiens, UniProt P48736); assay: Kinase profiling, PI3KCG; type: binding; conditions: both kinase profiling formats
Chain of PI3KCG (P48736 whole entry): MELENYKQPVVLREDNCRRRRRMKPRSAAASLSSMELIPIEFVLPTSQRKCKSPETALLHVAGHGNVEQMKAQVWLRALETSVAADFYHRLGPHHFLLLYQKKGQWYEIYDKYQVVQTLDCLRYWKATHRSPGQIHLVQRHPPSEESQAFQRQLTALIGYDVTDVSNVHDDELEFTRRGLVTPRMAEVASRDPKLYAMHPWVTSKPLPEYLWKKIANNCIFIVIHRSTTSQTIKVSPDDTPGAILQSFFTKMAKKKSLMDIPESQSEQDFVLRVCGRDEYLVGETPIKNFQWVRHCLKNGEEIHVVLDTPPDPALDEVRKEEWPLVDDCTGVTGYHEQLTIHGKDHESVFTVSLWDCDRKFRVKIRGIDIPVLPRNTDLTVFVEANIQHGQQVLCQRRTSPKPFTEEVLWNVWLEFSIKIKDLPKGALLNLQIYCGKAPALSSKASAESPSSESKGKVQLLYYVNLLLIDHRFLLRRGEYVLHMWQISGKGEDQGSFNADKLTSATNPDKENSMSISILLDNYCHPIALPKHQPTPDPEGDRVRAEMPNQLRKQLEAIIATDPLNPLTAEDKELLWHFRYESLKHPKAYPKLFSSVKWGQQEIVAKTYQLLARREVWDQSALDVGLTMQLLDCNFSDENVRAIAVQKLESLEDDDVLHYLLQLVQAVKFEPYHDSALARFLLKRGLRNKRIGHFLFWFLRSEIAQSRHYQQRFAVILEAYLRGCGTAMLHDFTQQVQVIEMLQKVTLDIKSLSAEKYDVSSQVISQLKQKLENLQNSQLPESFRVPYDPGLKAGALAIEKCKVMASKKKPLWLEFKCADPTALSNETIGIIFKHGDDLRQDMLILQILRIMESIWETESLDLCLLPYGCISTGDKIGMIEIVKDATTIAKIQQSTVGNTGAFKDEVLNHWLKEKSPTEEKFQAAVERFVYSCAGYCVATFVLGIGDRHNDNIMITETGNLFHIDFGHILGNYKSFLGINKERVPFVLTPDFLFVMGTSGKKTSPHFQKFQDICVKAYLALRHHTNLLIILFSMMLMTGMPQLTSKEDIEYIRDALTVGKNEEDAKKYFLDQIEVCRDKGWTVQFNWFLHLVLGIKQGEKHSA
Procedure, shortened: as §1

[5] = target: human cyclin C–CDK8 complex (Homo sapiens, UniProt P49336); assay: Cyclin C-CDK8 LanthaScreen binding assay; conditions: read-out: binding to cyclin C–CDK8, half-maximal inhibitory concentration (IC50)
Chain of human cyclin C–CDK8 complex (P49336 whole entry, the tested form may be a part): as the sequence (P49336 whole entry) above
Chain of human cyclin C–CDK8 complex (P24863 whole entry partner, the tested form may be a part): as the sequence (P24863 whole entry partner) above
Procedure, shortened: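 Human cyclin C–CDK8 complex in a LanthaScreen binding format. Binding expressed as percent displacement of a dye-labelled probe from the CDK8 kinase domain.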

[6] = system: bone-marrow-derived dendritic cells (BMDCs); assay: IL-10 release, cytokines and viability in zymosan A-stimulated BMDCs; type: cell-based, mouse
[7] = system: mouse bone-marrow-derived macrophages (BMDMs); assay: IL-10 production in activated BMDMs; type: cell-based; conditions: BMDMs activated with zymosan A or R848
Procedure, shortened: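 Bone-marrow macrophages from C57BL/6 mice, treated 24 h with test compound or DMSO (0.5%), then stimulated 18 h with R848 (2 μg/mL) or zymosan A (4 μg/mL). IL-10 measured in culture medium.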

c-Jun = c-Jun phosphorylation in R848-activated BMDCs; type: cell-based, mouse; conditions: dCA pretreatment (100 nM; 18 h)
Procedure, shortened: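 BMDCs pretreated with test compound, then activated with R848 for a time course. Lysates (10–20 μg protein) separated by SDS–PAGE, transferred to PVDF and immunoblotted for phospho-c-Jun Ser243 (1/1000) with chemiluminescent detection. Two independent experiments.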

[8] = target: T1, recombinant cyclin C–CDK8; assay: CDK8–c-Jun in vitro kinase reaction; type: biochemical; conditions: in vitro kinase reaction with recombinant c-Jun
Procedure, shortened: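 60 ng recombinant cyclin C–CDK8 and 60 ng recombinant human c-Jun pre-incubated 15 min with a dilution series of test compound. Reaction started with 20 μM ATP and run 30 min at 30 °C in 60 mM HEPES pH 7.5, 3 mM MgCl2, 3 mM MnCl2, 1.2 mM DTT, then EDTA-quenched. Read by SDS–PAGE and immunoblot for phospho-c-Jun Ser243; two independent experiments.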

| Compound | IL-10 production [1] | IL-10 production [2] | NF-κB reporter activation (NF-κB) | Il10 mRNA levels (Il10 mRNA) | STAT1–STAT2 reporter activity (STAT1–STAT2) | IL-10 upregulation in Ccnc Δ/Δ BMDCs [1] | IL-10 upregulation in Ccnc f/f BMDCs [1] | further results |
| --- | --- | --- | --- | --- | --- | --- | --- | --- |
| Cn1ncc2cc(-c3cnc(N)c(Cl)c3N3CCC4(CCNC4=O)CC3)ccc21 [CCT251921] | recapitulated the IL-10 potentiating activity of BRD6989 | recapitulated the IL-10 potentiating activity of BRD6989 | – | – | – | – | – | – |
| CC1CCc2nc(N)c(C#N)c(-c3cccnc3)c2C1 (stereo not drawn) [BRD6989] | greater fold-increase in IL-10 production | upregulated IL-10 | suppressed NF-κB activation | sustained increase beginning at 4 h and extending to 24 h | suppressed induction of STAT1–STAT2 activity | failed to upregulate IL-10 | remained intact | kinase profiling hit, PI3KC2A (PI3KC2A): secondary targets; IC50 [3]: ~500 nM; IC50 [4]: > 30000 nM; IFNγ-induced phosphorylation of STAT1 at Ser727 (STAT1): inhibited; JAK-mediated phosphorylation of STAT1 Tyr701 (STAT1): did not affect; kinase profiling hit, PI3KCG (PI3KCG): secondary targets; IC50 [5]: ~200 nM; cell viability ([6]; 48 h pretreatment, zymosan A 18 h): modestly reducing cell viability; production of IL-1β ([6]; zymosan A): largely unchanged; production of IL-12p40 ([6]; zymosan A): largely unchanged; production of TNFα ([6]; zymosan A): largely unchanged; zymosan A–induced release of IL-6 ([6]; zymosan A): suppressed; IL-10 production [7]: increased IL-10 production |
| CN(C)[C@H]1C[C@@]23CC[C@@]4(O2)C(=CC[C@]2(C)C(c5ccc6ccncc6c5)=CC[C@H]24)C=C3[C@@H](O)[C@@H]1O [dCA, Δ^16-cortistatin A] | recapitulated the IL-10 potentiating activity of BRD6989 | recapitulated the IL-10 potentiating activity of BRD6989 | suppressed NF-κB activation | – | suppressed induction of STAT1–STAT2 activity | failed to upregulate IL-10 | remained intact | activating phosphorylation of c-Jun on Ser63 (c-Jun): only moderately delayed; phosphorylation of c-Jun Ser243 (c-Jun): dramatically reduced phosphorylation; c-Jun Ser243 phosphorylation by recombinant cyclin C–CDK8 [8]: concentration-dependent suppression |
| CN(C)C/C=C/C(=O)Nc1ccc(C(=O)Nc2cccc(Nc3ncc(Cl)c(-c4c[nH]c5ccccc45)n3)c2)cc1 [THZ-1] | not enhanced | – | – | – | – | – | – | – |
| COc1ccc(N(C(=O)Nc2c(C)cccc2C)c2cc(Nc3ccc(N4CCN(C)CC4)cc3)ncn2)c(OC)c1 [HG-9-91-01, reference compound] | – | – | – | elevated Il10 mRNA during the first 2 h | – | – | – | – |

— article PMC5693369 (Nature chemical biology, 2017)
